The Ki is the equilibrium dissociation constant of an inhibitor or competing ligand from its target.

In one test the target is T1, Serotonin 3 (5-HT3) receptor (Rattus norvegicus, UniProt P35563+Q9JJ16).
T1 sequence (P35563 whole entry): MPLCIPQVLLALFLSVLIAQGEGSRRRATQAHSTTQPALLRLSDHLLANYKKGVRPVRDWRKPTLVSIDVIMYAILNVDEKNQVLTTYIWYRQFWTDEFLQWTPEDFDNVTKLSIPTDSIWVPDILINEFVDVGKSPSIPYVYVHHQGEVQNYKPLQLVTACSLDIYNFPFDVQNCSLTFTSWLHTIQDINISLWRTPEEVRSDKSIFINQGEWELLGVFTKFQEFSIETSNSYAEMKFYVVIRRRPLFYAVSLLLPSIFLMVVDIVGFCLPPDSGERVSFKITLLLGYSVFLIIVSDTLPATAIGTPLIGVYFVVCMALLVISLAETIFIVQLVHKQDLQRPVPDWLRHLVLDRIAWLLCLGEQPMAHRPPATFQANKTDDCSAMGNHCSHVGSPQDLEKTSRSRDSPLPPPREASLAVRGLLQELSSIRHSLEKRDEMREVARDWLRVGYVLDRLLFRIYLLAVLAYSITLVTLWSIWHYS
T1 sequence (Q9JJ16 whole entry): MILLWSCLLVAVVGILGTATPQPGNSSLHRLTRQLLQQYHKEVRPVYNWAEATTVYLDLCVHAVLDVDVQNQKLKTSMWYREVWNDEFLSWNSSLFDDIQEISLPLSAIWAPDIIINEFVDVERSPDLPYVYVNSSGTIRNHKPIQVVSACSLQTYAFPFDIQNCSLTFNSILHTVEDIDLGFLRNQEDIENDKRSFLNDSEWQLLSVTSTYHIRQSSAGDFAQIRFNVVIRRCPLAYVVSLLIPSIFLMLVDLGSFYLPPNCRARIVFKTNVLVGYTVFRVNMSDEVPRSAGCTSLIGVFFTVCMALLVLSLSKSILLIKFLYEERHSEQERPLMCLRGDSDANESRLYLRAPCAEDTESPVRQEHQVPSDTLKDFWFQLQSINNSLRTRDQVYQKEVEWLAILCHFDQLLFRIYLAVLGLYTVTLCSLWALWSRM
Kind of test: Binding affinity against 5-hydroxytryptamine 3 (5-HT3) receptor in rat brain cortical membranes using radioligand [3H]quipazine.
Conditions: not given
The format is cell membranes. The method, boiled down: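 Rat cerebral cortex membranes, washed in 50 mM Tris pH 7.4, incubated 45 min at 25 °C in Tris-Krebs buffer pH 7.4 with 0.3–0.7 nM [3H]quipazine plus 0.1 μM paroxetine. Ten test concentrations from 1e-12 to 1e-4 M. Nonspecific binding defined with 1.0 μM racemic zacopride. Filtration, scintillation counting, IC50 by iterative fit, Ki by Cheng-Prusoff. Means of ≥3 determinations, or of two.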
Compound `O=c1c2ccccc2ccn1[C@@H]1CN2CCC1CC2` showed a Ki of 3.98 nM. On the same count and under the same terms, the value for `O=C(N[C@H]1CN2CCC1CC2)c1c2n(c3ccccc13)CCCC2` was 12.6 nM; that for `COc1cccc(C(=O)N[C@@H]2CN3CCC2CC3)c1C` was 398 nM; that for `O=c1c2cccc3c2c(cn1[C@H]1CN2CCC1CC2)CC3` was 25.1 nM.

Take `COc1ccc2c3c(cn(C4CN5CCC4CC5)c(=O)c13)CCC2` (centres undefined): the inhibitory constant (Ki) is 158 nM. Regarding `COc1cccc2c1CCN(C1CN3CCC1CC3)C2=O` (centres undefined), the Ki was 0.2 nM. `O=C1c2cccc3c2[C@@H](CCC3)CN1[C@H]1CN2CCC1CC2` had a Ki of 3.98 nM. On the same count and under the same terms, the value for `Cl.O=c1c2cccc3c2c(cn1[C@@H]1CN2CCC1CC2)CCC3` was 0.158 nM; that for `O=C(NC1CN2CCC1CC2)c1c2n(c3ccccc13)CCCC2` (centres undefined) was 2.51 nM. On to `O=C1c2cccc3c2[C@H](CCC3)CN1[C@H]1CN2CCC1CC2`, for which the inhibitory constant (Ki) is 2.51 nM. `Cl.O=c1c2cccc3c2c(cn1C1CN2CCC1CC2)CC3` (centres undefined) had a Ki of 0.631 nM. Same read-out and setting: as for `O=c1c2cccc(Cl)c2ccn1[C@@H]1CN2CCC1CC2`, the figure is 2.51 nM; as for `COc1ccc2c(=O)n([C@@H]3CN4CCC3CC4)cc3c2c1CCC3`, 12.6 nM. Consider `O=c1c2ccccc2ccn1C1CN2CCC1CC2` (centres undefined), for which affinity was put at a Ki of 10 nM. Same read-out and setting: the value for `Cc1ccccc1C(=O)NC1CN2CCC1CC2` (centres undefined) was 631 nM. In turn, `Cn1cc(C(=O)NC2CN3CCC2CC3)c2ccccc21` (centres undefined) gave an inhibition constant (Ki) of 2 nM. For `O=C(N[C@@H]1CN2CCC1CC2)c1cccc2c1CCCC2`, the inhibition constant (Ki) was 200 nM. On to `Cc1cccc(C(=O)N[C@@H]2CN3CCC2CC3)c1C`, for which the affinity corresponds to a Ki of 158 nM. For `CCCc1cn([C@@H]2CN3CCC2CC3)c(=O)c2ccccc12`, the affinity corresponds to a Ki of 5.01 nM. Turning to `O=C1c2cccc3c2[C@@H](CCC3)CN1C1CN2CCC1CC2` (mixture of isomers), the Ki is 0.316 nM. For the compound `COc1cc(N)c(Cl)cc1C(=O)N[C@H]1CN2CCC1CC2` [(R)ZACOPRIDE], affinity was put at a Ki of 3.16 nM.

The next test concerns Rattus norvegicus. Kind of test: Potency to inhibit bradycardiac effect measured by Von Bezold-Jarisch assay in 9 anesthetized rats. It counts as functional. Also noted: ID50: unit not given here.
Conditions: not given
The method, boiled down: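 Male Sprague-Dawley rats, 250–380 g, under urethane (1.5 g/kg ip), with cannulated trachea and femoral veins; heart rate recorded by ECG. Lowest consistent bradycardic dose of 2-methyl-5-HT titrated iv, then given every 12 min. Increasing iv doses given 5 min before each challenge, with saline vehicle group.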
`Cl.O=c1c2cccc3c2c(cn1[C@@H]1CN2CCC1CC2)CCC3` came in with an ID50 of 0.1.

Still in this test, the particulars now being: Rattus norvegicus; read-out: ID50 (the source's name).
Consider `Cl.O=c1c2cccc3c2c(cn1C1CN2CCC1CC2)CC3` (centres undefined), for which the ED50 was determined as 0.18 µg/kg. On the same count and under the same terms, the value for `O=c1c2c3ccccc3n3c2c(cn1[C@@H]1CN2CCC1CC2)CCC3` was 0.05 µg/kg.
